Reference: ChEMBL document CHEMBL1649126, “Debio 025, a cyclophilin binding molecule, is highly efficient in clearing hepatitis C virus (HCV) replicon-containing cells when used alone or in combination with specifically targeted antiviral therapy for HCV (STAT-C) inhibitors” (Antimicrob Agents Chemother, 2009)
Active and inactive are the calls of the source. The calls are words filed in the database; no cut-off is given here.

What was measured:
Hepatitis C virus [1] = test: Antiviral activity against HCV genotype 1b infected in human Huh-9-13 cells assessed as reduction in viral replication selected after 5 passages at 4 uM by quantitative RT-PCR; assay type: functional, organism-based; conditions: Hepacivirus hominis
Summary of the method: (§1)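 Resistant replicons were selected by passaging Huh 9-13 cells under 1 mg/ml G418 with gradually increasing inhibitor concentrations.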

Hepatitis C virus [2] = test: Antiviral activity against HCV genotype 1b infected in human Huh-9-13 cells assessed as reduction in viral replication selected after 7 passages at 15 uM by quantitative RT-PCR relative to wild type virus; assay type: functional, Hepacivirus hominis; summary of the method: as §1
Hepatitis C virus [3] = test: Antiviral activity against HCV genotype 1b infected in human Huh-9-13 cells assessed as reduction in viral replication selected after 5 passages at 4 uM by quantitative RT-PCR relative to wild type virus; assay type: functional, Hepacivirus hominis; summary of the method: as §1
Hepatitis C virus [4] = test: Antiviral activity against HCV genotype 1b infected in human Huh-9-13 cells assessed as reduction in viral replication selected at 0.5 uM by quantitative RT-PCR; assay type: functional, organism-based; conditions: Hepacivirus hominis
Hepatitis C virus [5] = test: Antiviral activity against HCV genotype 1b infected in human Huh-9-13 cells assessed as reduction in viral replication selected at 0.1 uM by quantitative RT-PCR; assay type: functional, organism-based; conditions: Hepacivirus hominis
Hepatitis C virus [6] = test: Antiviral activity against compound-resistant HCV genotype 1b infected in human Huh-9-13 cells assessed as reduction in viral replication after 3 days by quantitative RT-PCR; assay type: functional, organism-based, Hepacivirus hominis; conditions: 72 h
Summary of the method: (§2)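 Huh 9-13 cells carrying a subgenomic HCV replicon were seeded at 5 x 10^3 cells/well in medium with G418 and incubated 24 h at 37°C. Serial dilutions were then added in G418-free medium for 3 days. Cells were lysed, heated 15 min at 75°C, and replicon RNA was quantified by RT-qPCR against a neomycin plasmid standard. EC50 is the 50% RNA reduction versus untreated cells.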

Hepatitis C virus [7] = test: Antiviral activity against cyclosporine-resistant HCV genotype 1b infected in human Huh-9-13 cells assessed as reduction in viral replication after 3 days by quantitative RT-PCR; assay type: functional, organism-based, Hepacivirus hominis; conditions: 72 h; summary of the method: as §2
Hepatitis C virus [8] = test: Antiviral activity against 2'-C-methyl-2'-fluoro-cytidine-resistant HCV genotype 1b infected in human Huh-9-13 cells assessed as reduction in viral replication after 3 days by quantitative RT-PCR; assay type: functional, organism-based, Hepacivirus hominis; conditions: 72 h; summary of the method: as §2
Hepatitis C virus [9] = test: Antiviral activity against R479-resistant HCV genotype 1b infected in human Huh-9-13 cells assessed as reduction in viral replication after 3 days by quantitative RT-PCR; assay type: functional, organism-based, Hepacivirus hominis; conditions: 72 h; summary of the method: as §2
Hepatitis C virus [10] = test: Antiviral activity against BILN 2061-resistant HCV genotype 1b infected in human Huh-9-13 cells assessed as reduction in viral replication after 3 days by quantitative RT-PCR; assay type: functional, organism-based, Hepacivirus hominis; conditions: 72 h; summary of the method: as §2
Hepatitis C virus [11] = test: Antiviral activity against VX 950-resistant HCV genotype 1b infected in human Huh-9-13 cells assessed as reduction in viral replication after 3 days by quantitative RT-PCR; assay type: functional, organism-based, Hepacivirus hominis; conditions: 72 h; summary of the method: as §2
Hepatitis C virus [12] = test: Antiviral activity against HCV genotype 1b infected in human Huh-9-13 cells assessed as reduction in viral replication selected after 5 passages at 1 uM by quantitative RT-PCR; assay type: functional, organism-based; conditions: Hepacivirus hominis; summary of the method: as §1
Hepatitis C virus [13] = test: Antiviral activity against HCV genotype 1b infected in human Huh-9-13 cells assessed as reduction in viral replication selected after 5 passages at 1 uM by quantitative RT-PCR relative to wild type virus; assay type: functional, Hepacivirus hominis
Hepatitis C virus [14] = test: Antiviral activity against HCV genotype 1b infected in human Huh-9-13 cells assessed as reduction in viral replication selected after 2 passages at 30 ug/ml by quantitative RT-PCR; assay type: functional, organism-based; conditions: Hepacivirus hominis
Summary of the method: (§3)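 Huh 9-13 replicon cells were seeded at 3 x 10^5 per 25-cm2 flask without G418, with compound. They were passaged at about 90% confluence and reseeded at 3 x 10^5 with the same concentration. HCV RNA was measured by RT-qPCR at each passage as % of the untreated control at the same passage. In rebound, compound was removed and G418 (1,000 µg/ml) restored.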

Hepatitis C virus [15] = test: Antiviral activity against HCV genotype 1b infected in human Huh-9-13 cells assessed as reduction in viral replication selected after 3 passages at 30 ug/ml by quantitative RT-PCR; assay type: functional, organism-based; conditions: Hepacivirus hominis; summary of the method: as §3
Hepatitis C virus [16] = test: Antiviral activity against HCV genotype 1b infected in human Huh-9-13 cells assessed as reduction in viral replication after 3 days by quantitative RT-PCR; assay type: functional, organism-based, Hepacivirus hominis; conditions: 72 h; summary of the method: as §2
Hepatitis C virus [17] = test: Antiviral activity against HCV genotype 1b infected in human Huh-9-13 cells assessed as reduction in viral replication selected after 1 passages at 0.82 uM by quantitative RT-PCR; assay type: functional, Hepacivirus hominis; summary of the method: as §3
Hepatitis C virus [18] = test: Antiviral activity against HCV genotype 1b infected in human Huh-9-13 cells assessed as reduction in viral replication selected after 1 passages at 5 ug/ml by quantitative RT-PCR; assay type: functional, Hepacivirus hominis; summary of the method: as §3
Hepatitis C virus [19] = test: Antiviral activity against HCV genotype 1b infected in human Huh-9-13 cells assessed as reduction in viral replication selected after 2 passages at 5 ug/ml by quantitative RT-PCR; assay type: functional, organism-based; conditions: Hepacivirus hominis; summary of the method: as §3
Hepatitis C virus [20] = test: Antiviral activity against HCV genotype 1b infected in human Huh-9-13 cells assessed as reduction in viral replication selected after 2 passages at 1 ug/ml by quantitative RT-PCR; assay type: functional, organism-based; conditions: Hepacivirus hominis; summary of the method: as §3
Hepatitis C virus [21] = test: Antiviral activity against HCV genotype 1b infected in human Huh-9-13 cells assessed as reduction in viral replication selected after 3 passages at 1 ug/ml by quantitative RT-PCR […]; assay type: functional, organism-based; conditions: Hepacivirus hominis
Hepatitis C virus [22] = test: Antiviral activity against HCV genotype 1b infected in human Huh-9-13 cells assessed as reduction in viral replication selected after 7 passages at 5 ug/ml by quantitative RT-PCR […]; assay type: functional, organism-based; conditions: Hepacivirus hominis
Hepatitis C virus [23] = test: Antiviral activity against HCV genotype 1b infected in human Huh-9-13 cells assessed as reduction in viral replication selected after 7 passages at 30 ug/ml by quantitative RT-PCR […]; assay type: functional, organism-based; conditions: Hepacivirus hominis
[24] = Cytotoxicity against human Huh-9-13 cells at 1 ug/ml after 3 days by MTT assay; assay type: cell-based; conditions: 72 h
[25] = Cytotoxicity against human Huh-9-13 cells at 5 ug/ml after 3 days by MTT assay; assay type: cell-based; conditions: 72 h
[26] = Cytotoxicity against human Huh-9-13 cells at 30 ug/ml after 3 days by MTT assay; assay type: cell-based; conditions: 72 h
Hepatitis C virus [27] = test: Antiviral activity against HCV genotype 1b infected in human Huh-9-13 cells assessed as reduction in viral replication selected after 7 passages at 0.25 ug/ml by quantitative RT-PCR; assay type: functional, organism-based; conditions: Hepacivirus hominis
Summary of the method: (§4)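 Clearance-rebound in Huh 9-13 replicon cells over seven consecutive passages without G418, using twofold dilutions from 0.50 to 0.016 µg/ml. Rebound passages omitted compound under 1,000 µg/ml G418. Remaining HCV RNA was measured by RT-qPCR each passage as % of the untreated control at the same passage number.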

Hepatitis C virus [28] = test: Antiviral activity against HCV genotype 1b infected in human Huh-9-13 cells assessed as reduction in viral replication selected after 8 passages at 0.25 ug/ml by quantitative RT-PCR; assay type: functional, organism-based; conditions: Hepacivirus hominis; summary of the method: as §4
Hepatitis C virus [29] = test: Antiviral activity against HCV genotype 1b infected in human Huh-9-13 cells assessed as reduction in viral replication selected after 6 passages at 2 uM by quantitative RT-PCR; assay type: functional, organism-based; conditions: Hepacivirus hominis; summary of the method: as §1
Hepatitis C virus [30] = test: Antiviral activity against HCV genotype 1b infected in human Huh-9-13 cells assessed as reduction in viral replication selected after 6 passages at 2 uM by quantitative RT-PCR relative to wild type virus; assay type: functional, Hepacivirus hominis; summary of the method: as §1

SMILES | EC50 (Hepatitis C virus [6]) [nM] | EC50 (Hepatitis C virus [7]) [nM] | EC50 (Hepatitis C virus [8]) [nM] | EC50 (Hepatitis C virus [9]) [nM] | EC50 (Hepatitis C virus [10]) [nM] | EC50 (Hepatitis C virus [11]) [nM] | EC50 (Hepatitis C virus [16]) [nM] | also measured
[N-]=[N+]=N[C@]1(CO)O[C@@H](n2ccc(N)nc2=O)[C@H](O)[C@@H]1O [4'-AZIDOCYTIDINE] | 120 | 260 | 3380 | 15600 | 20 | 690 |  | Activity (Hepatitis C virus [1]): inactive; fold change (FC) (Hepatitis C virus [2]): 8; fold change (FC) (Hepatitis C virus [3]): 3; inhibition (Hepatitis C virus [4]): Active; inhibition (Hepatitis C virus [5]): inactive
C/C=C/C[C@@H](C)[C@@H](O)[C@H]1C(=O)N[C@@H](CC)C(=O)N(C)CC(=O)N(C)[C@@H](CC(C)C)C(=O)N[C@@H](C(C)C)C(=O)N(C)[C@@H](CC(C)C)C(=O)N[C@@H](C)C(=O)N[C@H](C)C(=O)N(C)[C@@H](CC(C)C)C(=O)N(C)[C@@H](CC(C)C)C(=O)N(C)[C@@H](C(C)C)C(=O)N1C [CYCLOSPORINE] | 350 | 3850 | 400 | 1980 | 4 | 490 |  | 
COc1ccc2c(O[C@@H]3C[C@H]4C(=O)N[C@]5(C(=O)O)C[C@H]5/C=C\CCCCC[C@H](NC(=O)OC5CCCC5)C(=O)N4C3)cc(-c3csc(NC(C)C)n3)nc2c1 [CILUPREVIR] | 100 | 170 | 290 | 2160 | 1250 | 310 |  | inhibition (Hepatitis C virus [12]): inactive; fold change (FC) (Hepatitis C virus [13]): 50
NC(=O)c1ncn([C@@H]2O[C@H](CO)[C@@H](O)[C@H]2O)n1 |  |  |  |  |  |  |  | inhibition (Hepatitis C virus [14]): inactive; inhibition (Hepatitis C virus [15]): inactive
C[C@@]1(O)[C@H](O)[C@@H](CO)O[C@H]1n1ccc(N)nc1=O | 110 | 210 | 30200 | 1160 | 40 | 1010 | 410 | 
C/C=C/C[C@@H](C)[C@@H](O)[C@H]1C(=O)N[C@@H](CC)C(=O)N(C)[C@H](C)C(=O)N(CC)[C@@H](C(C)C)C(=O)N[C@@H](C(C)C)C(=O)N(C)[C@@H](CC(C)C)C(=O)N[C@@H](C)C(=O)N[C@H](C)C(=O)N(C)[C@@H](CC(C)C)C(=O)N(C)[C@@H](CC(C)C)C(=O)N(C)[C@@H](C(C)C)C(=O)N1C [ALISPORIVIR] | 2720 | 3010 | 410 | 2760 | 4 | 360 | 40 | inhibition at 0.82 µM (Hepatitis C virus [17]): 96.5%; inhibition at 5 µg/mL (Hepatitis C virus [18]): 96.5%; inhibition (Hepatitis C virus [19]): inactive; inhibition (Hepatitis C virus [20]): inactive; Activity (Hepatitis C virus [21]): Active; inhibition (Hepatitis C virus [22]): inactive; inhibition (Hepatitis C virus [23]): inactive; Activity [24]: Non-toxic; Activity [25]: Non-toxic; Activity [26]: Non-toxic; inhibition (Hepatitis C virus [27]): Active; Activity (Hepatitis C virus [28]): Active
CCC[C@H](NC(=O)[C@@H]1[C@H]2CCC[C@H]2CN1C(=O)[C@@H](NC(=O)[C@@H](NC(=O)c1cnccn1)C1CCCCC1)C(C)(C)C)C(=O)C(=O)NC1CC1 [TELAPREVIR] | 90 |  | 1020 |  | 790 | 14000 | 580 | inhibition at 0.82 µM (Hepatitis C virus [17]): 96.5%; inhibition at 5 µg/mL (Hepatitis C virus [18]): 96.5%; inhibition (Hepatitis C virus [19]): inactive; inhibition (Hepatitis C virus [20]): inactive; inhibition (Hepatitis C virus [29]): inactive; fold change (FC) (Hepatitis C virus [30]): 4
